Assay [1] deals with SK-OV-3. The assay can be described thus: Cytotoxicity against human SKOV3 cells after 48 hrs by SRB assay. It counts as functional, cell-based. The conditions noted are these: SK-OV-3, 48 h. The procedure, abridged:
(§1)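 Cells in RPMI-1640 with 10% heat-inactivated FBS, 1 mM NaHCO3, 2 mM L-glutamine, 37 °C, 5% CO2; seeded (B16F10 5 × 10⁴ cells/mL, others 1 × 10⁵ cells/mL), 24 h, then compounds in DMSO at 1.56–50 for 48 h, triplicate wells. TCA fixation, SRB staining 30 min, tris extraction, OD 520 nm; IC50 by linear regression, mean ± SD of three independent experiments; cisplatin positive control.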
A general note: Sulforhodamine B stains cellular protein and so reports cell mass.

Assay [2] can be described thus: Cytotoxicity against human SK-MEL-12 cells after 48 hrs by SRB assay. In kind it is functional, cell-based. The procedure, abridged:
as §1

The subject of assay [3] is Klebsiella pneumoniae. Put plainly: Antibacterial activity against Klebsiella pneumoniae at 50 ug/ml after 24 hrs by agar disk diffusion assay. It counts as functional. The conditions noted are these: read-out: DIZ. The procedure, abridged:
(§2)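 Gram-negative clinical isolates (PSG Hospital, Coimbatore) tested by agar well diffusion on nutrient agar. Compounds dissolved in DMSO at 0 (control), 25, 50, 75, 100; DMSO was the negative control and ciprofloxacin ([…]) the positive control. Incubation 37 ± 2 °C for 24 h, then inhibition zone diameter measured in mm.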

Assay [4] concerns Candida albicans. The assay can be described thus: Antifungal activity against Candida albicans after 48 hrs by agar disk diffusion assay. It counts as functional. The procedure, abridged:
(§3)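 Fungal isolates (PSG Hospital, Coimbatore) grown on Sabouraud dextrose agar; agar well diffusion with compounds in DMSO at 0 (control), 25, 50, 75, 100. DMSO negative control, fluconazole ([…]) positive control. Plates held 28 ± 2 °C for 48 h; zone of inhibition diameter recorded in mm.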
In general terms: Agar diffusion results depend on both activity and mobility in agar.

In another assay the test system is A549. Put plainly: Cytotoxicity against human A549 cells after 48 hrs by SRB assay. In kind it is functional, cell-based. The following applies: A549, 48 h. The procedure, abridged: as §1
For assay [5], the system named is Escherichia coli. The assay can be described thus: Antibacterial activity against Escherichia coli at 50 ug/ml after 24 hrs by agar disk diffusion assay. It counts as functional. The following applies: read-out: DIZ. In a few lines:
as §2

The test system of assay [6] is Enterococcus faecalis. The assay can be described thus: Antibacterial activity against Enterococcus faecalis after 24 hrs by agar disk diffusion assay. It counts as functional. In a few lines: (§4)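 Agar well diffusion on nutrient agar against Gram-positive clinical isolates (PSG Hospital, Coimbatore). Compounds in DMSO tested at 0 (control), 25, 50, 75, 100; DMSO as solvent and negative control; ciprofloxacin ([…]) as positive control. Plates incubated 37 ± 2 °C, 24 h; zone of inhibition diameter read in mm.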

Assay [7] deals with Candida albicans. The assay can be described thus: Antifungal activity against Candida albicans at 50 ug/ml after 48 hrs by agar disk diffusion assay. In kind it is functional. The conditions noted are these: read-out: DIZ. In a few lines: as §3
For assay [8], the system named is Enterococcus faecalis. The assay can be described thus: Antibacterial activity against Enterococcus faecalis at 50 ug/ml after 24 hrs by agar disk diffusion assay. The conditions noted are these: read-out: DIZ. It counts as functional. In a few lines: as §4
Assay [9] relates to Staphylococcus aureus. Put plainly: Antibacterial activity against Staphylococcus aureus at 50 ug/ml after 24 hrs by agar disk diffusion assay. It counts as functional. The following applies: read-out: DIZ. The procedure, abridged:
as §4

For assay [10], the system named is B16-F10. Put plainly: Cytotoxicity against mouse B16F10 cells after 48 hrs by SRB assay. It counts as functional, cell-based. The following applies: B16-F10, 48 h. The procedure, abridged:
as §1

The subject of the next assay is HCT-15. The assay can be described thus: Cytotoxicity against human HCT15 cells after 48 hrs by SRB assay. It counts as functional, cell-based. The conditions noted are these: HCT-15, 48 h. In a few lines:
as §1

In assay [11] the test system is Staphylococcus aureus. The assay can be described thus: Antibacterial activity against Staphylococcus aureus after 24 hrs by agar disk diffusion assay. In kind it is functional. In a few lines: as §4
Assay [12] relates to Escherichia coli. The assay can be described thus: Antibacterial activity against Escherichia coli after 24 hrs by agar disk diffusion assay. It counts as functional. The procedure, abridged:
as §2

Assay [13] relates to Radical scavenging activity. The assay can be described thus: Antioxidant activity assessed as DPPH radical scavenging activity after 30 mins by micro plate reader. It counts as functional. In a few lines:
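DPPH assay: various compound concentrations brought to volume with ethanol, mixed with 0.1 mM ethanolic DPPH alongside vitamin C standard; shaken 30 min at 24 °C, absorbance read at 517 nm; concentration giving 50% decrease determined.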

The subject of assay [14] is Aspergillus niger. The assay can be described thus: Antifungal activity against Aspergillus niger at 50 ug/ml after 48 hrs by agar disk diffusion assay. In kind it is functional. The following applies: read-out: DIZ. In a few lines:
as §3

Assay [15] deals with Aspergillus niger. Put plainly: Antifungal activity against Aspergillus niger after 48 hrs by agar disk diffusion assay. It counts as functional. In a few lines: as §3
Assay [16] deals with Klebsiella pneumoniae. Put plainly: Antibacterial activity against Klebsiella pneumoniae after 24 hrs by agar disk diffusion assay. In kind it is functional. The procedure, abridged:
as §2

Assay [17] deals with B16-F10. The assay can be described thus: Ratio of cisplatin IC50 to compound IC50 for mouse B16F10. It counts as functional.
The subject of assay [18] is SK-OV-3. The assay can be described thus: Cytotoxicity against human SKOV3 cells up to 50 ug/ml after 48 hrs by SRB assay. In kind it is functional, cell-based. In a few lines:
as §1

Assay [19] deals with Klebsiella pneumoniae. The assay can be described thus: Antibacterial activity against Klebsiella pneumoniae at 25 ug/ml after 24 hrs by agar disk diffusion assay. In kind it is functional. The following applies: read-out: DIZ. The procedure, abridged:
as §2

Assay [20] in a line: Cytotoxicity against human SK-MEL-12 cells up to 50 ug/ml after 48 hrs by SRB assay. In kind it is functional, cell-based. The procedure, abridged: as §1
For assay [21], the system named is Staphylococcus aureus. Put plainly: Antibacterial activity against Staphylococcus aureus at 25 ug/ml after 24 hrs by agar disk diffusion assay. It counts as functional. The following applies: read-out: DIZ. The procedure, abridged:
as §4

The test system of assay [22] is Aspergillus niger. The assay can be described thus: Antifungal activity against Aspergillus niger at 25 ug/ml after 48 hrs by agar disk diffusion assay. The conditions noted are these: read-out: DIZ. It counts as functional. In a few lines:
as §3

Assay [23] has as its system Escherichia coli. Put plainly: Antibacterial activity against Escherichia coli at 25 ug/ml after 24 hrs by agar disk diffusion assay. It counts as functional. The following applies: read-out: DIZ. The procedure, abridged: as §2
Assay [24] relates to Enterococcus faecalis. Put plainly: Antibacterial activity against Enterococcus faecalis at 25 ug/ml after 24 hrs by agar disk diffusion assay. It counts as functional. The conditions noted are these: read-out: DIZ. The procedure, abridged: as §4
Assay [25] relates to Candida albicans. Put plainly: Antifungal activity against Candida albicans at 25 ug/ml after 48 hrs by agar disk diffusion assay. In kind it is functional. The following applies: read-out: DIZ. The procedure, abridged: as §3

The results in this text go back to ChEMBL document CHEMBL1909519, “L-Proline anchored multicomponent synthesis of novel pyrido[2,3-a]carbazoles; investigation of in vitro antimicrobial, antioxidant, cytotoxicity and structure activity relationship studies” (Eur J Med Chem, 2011).

SMILES strings stand for the structures. Values after ≈ are worked out from the molar mass of the structure shown.

As a reminder, the IC50 is the midpoint of a concentration-inhibition curve. One may read the MIC as the lowest concentration found to suppress growth. Turning to `Cc1ccc2[nH]c3c(c2c1)CCc1c-3nc(N)c(C#N)c1-c1cccnc1`, the concentration for half-maximal inhibition (IC50) turned out to be 10.6 µg/mL (≈ 30.1 µM) in the assay on SK-OV-3 [1]; 16.6 µg/mL (≈ 47.3 µM) in assay [2]; 16.1 µg/mL (≈ 45.9 µM) in the assay with A549; 13.7 µg/mL (≈ 39 µM) in the assay with B16-F10 [10]; 47.6 µg/mL (≈ 136 µM) with HCT-15; 511.24 µg/mL (≈ 1450 µM) in assay [13]. For the same compound, the zone of inhibition at 50 µg/mL in the assay with Klebsiella pneumoniae [3] turned out to be 18 mm; with Escherichia coli [5] it was 19 mm; with Candida albicans [7], 5 mm; in the assay with Enterococcus faecalis [8], 20 mm; in the assay with Staphylococcus aureus [9] it was 20 mm; with Aspergillus niger [14], 3 mm. Also, the MIC against Candida albicans [4] was greater than 100 µg/mL; in the assay with Enterococcus faecalis [6] it was 50 µg/mL (≈ 142 µM); against Staphylococcus aureus [11], 50 µg/mL (≈ 142 µM); in the assay with Escherichia coli [12], 50 µg/mL (≈ 142 µM); with Aspergillus niger [15], greater than 100 µg/mL; against Klebsiella pneumoniae [16], 50 µg/mL (≈ 142 µM).

For the compound `Cc1ccc2[nH]c3c(c2c1)CCc1c-3nc(N)c(C#N)c1-c1ccc(Br)cc1`, the “Ratio IC50” value with B16-F10 [17] is listed as 2. In addition, the half-maximal inhibitory concentration (IC50) result in the assay on SK-OV-3 [18] is “Not Active”; with A549 it was 35 µg/mL (≈ 81.5 µM); in [20], “Not Active”; in the assay with B16-F10 [10] it was 2.84 µg/mL (≈ 6.62 µM); in the assay on HCT-15, 11 µg/mL (≈ 25.7 µM); in assay [13], 140.21 µg/mL (≈ 327 µM). Also, the minimum inhibitory concentration (MIC) is greater than 100 µg/mL with Candida albicans [4]; 25 µg/mL (≈ 58.2 µM) against Enterococcus faecalis [6]; 25 µg/mL (≈ 58.2 µM) in the assay with Staphylococcus aureus [11]; 25 µg/mL (≈ 58.2 µM) against Escherichia coli [12]; greater than 100 µg/mL in the assay with Aspergillus niger [15]; 25 µg/mL (≈ 58.2 µM) against Klebsiella pneumoniae [16]. For the same compound, the zone of inhibition at 25 µg/mL with Klebsiella pneumoniae [19] was 25 mm; in the assay with Staphylococcus aureus [21], 24 mm; in the assay with Aspergillus niger [22], 6 mm; with Escherichia coli [23], 22 mm; in the assay with Enterococcus faecalis [24], 23 mm; in the assay on Candida albicans [25] it was 7 mm.

In the case of `CCOC(=O)c1c(N)nc2c(c1-c1cccnc1)CCc1c-2[nH]c2ccc(C)cc12`, the IC50 in assay [2] is 24.9 µg/mL (≈ 62.5 µM); in the assay with SK-OV-3 [18] it was “Not Active”; in the assay on A549, 43.7 µg/mL (≈ 110 µM); in the assay on B16-F10 [10], 29.4 µg/mL (≈ 73.8 µM); with HCT-15, 33.8 µg/mL (≈ 84.8 µM); in assay [13], 210.34 µg/mL (≈ 528 µM). The zone of inhibition at 50 µg/mL came to 21 mm in the assay with Klebsiella pneumoniae [3]; 20 mm in the assay with Escherichia coli [5]; 9 mm in the assay with Candida albicans [7]; 17 mm in the assay with Enterococcus faecalis [8]; 19 mm in the assay with Staphylococcus aureus [9]; 4 mm with Aspergillus niger [14]. Besides, the minimal inhibitory concentration (MIC) against Candida albicans [4] is greater than 100 µg/mL; with Enterococcus faecalis [6], 50 µg/mL (≈ 125 µM); against Staphylococcus aureus [11], 50 µg/mL (≈ 125 µM); against Escherichia coli [12] it was 50 µg/mL (≈ 125 µM); against Aspergillus niger [15] it was greater than 100 µg/mL; in the assay on Klebsiella pneumoniae [16], 50 µg/mL (≈ 125 µM).

Take `CCOC(=O)c1c(N)nc2c(c1-c1cccs1)CCc1c-2[nH]c2ccc(C)cc12`: the IC50 in assay [2] is 48.2 µg/mL (≈ 119 µM); with SK-OV-3 [18] it was “Not Active”; in the assay on A549, 23.4 µg/mL (≈ 58 µM); in the assay on B16-F10 [10] it was 19.4 µg/mL (≈ 48 µM); with HCT-15, 22.5 µg/mL (≈ 55.8 µM); in assay [13], 244.85 µg/mL (≈ 607 µM). The MIC in the assay on Candida albicans [4] amounted to 75 µg/mL (≈ 186 µM); against Enterococcus faecalis [6], 25 µg/mL (≈ 62 µM); with Staphylococcus aureus [11], 25 µg/mL (≈ 62 µM); against Escherichia coli [12], 25 µg/mL (≈ 62 µM); in the assay with Aspergillus niger [15] it was 75 µg/mL (≈ 186 µM); against Klebsiella pneumoniae [16] it was 25 µg/mL (≈ 62 µM). In addition, the zone of inhibition at 25 µg/mL in the assay on Klebsiella pneumoniae [19] amounted to 29 mm; in the assay with Staphylococcus aureus [21], 27 mm; with Aspergillus niger [22] it was 17 mm; in the assay on Escherichia coli [23], 26 mm; with Enterococcus faecalis [24], 28 mm; in the assay with Candida albicans [25], 18 mm.
